Tests used:
[1] = system: human and guinea pig smooth muscle tissue; settings: cited from earlier work
[2] = cited from earlier work
[3] = system: inflammatory cells in bronchoalveolar lavage fluid; assay: Inflammatory cells in BALF of ova s/c BALB/c mice; format: in vivo, mouse
Procedure, shortened: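 Male BALB/c mice (5–10 wk), ova-sensitised/challenged, 10 per group; dexamethasone 4 mg/kg i.p. daily for 8 days (10% DMSO/40% propylene glycol/50% PBS); test compounds 100 mg/kg b.i.d. by gavage for 5 days. BAL with 1 ml Ca/Mg-free PBS, RBC lysis, Fc block, 30 min 4 °C antibody staining. CD45+ count gives cells/ml; CCR3+/GR1+/CD4+/CD11b+ frequencies × total; mean ± SEM versus vehicle.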

[4] = system: airway hyperresponsiveness and airway eosinophilia; settings: cited from earlier work
[5] = system: GABAARs expressed on splenocytes; assay: Automated patch-clamp electrophysiology for splenocytes; format: cell-based, mouse; settings: splenocytes from ova s/c mice

In the case of C#Cc1ccc2c(c1)C(c1ccccc1F)=N[C@H](C)c1c(C(=O)OCC)ncn1-2 [SH-053-2′F-R-CH3], the “smooth muscle relaxation ex vivo” value [1] is given as “relax human and guinea pig smooth muscle tissue” and the “blood brain barrier crossing” value [2] is given as “can cross the blood brain barrier”.

In the case of C[C@@H]1C[C@H]2[C@@H]3CCC4=CC(=O)C=C[C@]4(C)[C@@]3(F)[C@@H](O)C[C@]2(C)[C@@]1(O)C(=O)CO [dexamethasone], the “CD4+ T cell population in BALF” value ([3]; 4 mg/kg i.p. for 8 days) is reported as “significantly reduced”, the “CD11b+ leukocyte population in BALF” value ([3]; i.p. 4 mg/kg daily for 8 days) is reported as “as did dexamethasone treatment” and the “eosinophils (CCR3+) in BALF by flow cytometry” value ([3]; i.p. 4 mg/kg daily for 8 days) is reported as “almost completely eliminated”. The “reduction of white blood cells in BALF” value ([3]; i.p. 4 mg/kg daily for 8 days, compared with compounds 1 and 2) was “more pronounced” and the “AHR in ova s/c mice” value ([4]; dexamethasone treated ova s/c mice) was “reduced AHR”.

In the case of C=CCc1ccc(O)c(-c2ccc(O)c(CC=C)c2)c1 [honokiol], the “AHR and lung eosinophilia” value ([4]; acute and chronic administration, ova s/c mouse asthma model) is given as “reduced AHR and lung eosinophilia”.

For NCc1cc(=O)[nH]o1 [muscimol], the “induced current change relative to current change induced by GABA” value [5] was “around 50%”.
